Laboratory results as given in article PMC4254850 (Clinical cancer research : an official journal of the …, 2014).
Entries after “also recorded” stand apart in the source; their conditions may differ.

Tests used:
[1] = Phase I dose escalation: MTD, DLTs and toxicities; type: in vivo, human
Method in brief: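 Open-label, four-centre, 3+3 escalation in metastatic solid-tumour patients. Test compound taken orally from 2 mg, QD (2–96 mg) then BID (48–72 mg), in continuous 4-week cycles after a single-dose run-in with 5–7 day washout. Toxicities graded by CTCAE v4.03. DLTs assessed over run-in plus first cycle. MTD: highest level with ≤1 of 6 patients showing DLT. Descriptive statistics.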

[2] = tested on: human cancer cell lines with alterations in the PI3K pathway; details: in vitro; cited from earlier work

Compound: CS(=O)(=O)N1CCc2c(-c3cnc(N)nc3)nc(N3CCOCC3)nc21 [CH5132799]
- Treatment-related abdominal pain, number of patients ([1]; 48 mg BID (n=7), grade 1-2): 1
- Treatment-related diarrhea, number of patients ([1]; 48 mg BID (n=7), grade 1-2): 4
- Treatment-related dry skin, number of patients ([1]; 48 mg BID (n=7), grade 1-2): 2
- Treatment-related fatigue, number of patients ([1]; 48 mg BID (n=7), grade 1-2): 1
- Treatment-related rash, number of patients ([1]; 48 mg BID (n=7), grade 1-2): 1
- Treatment-related stomatitis, number of patients ([1]; 48 mg BID (n=7), grade 1-2): 3
- Treatment-related anemia, number of patients ([1]; 48 mg BID (n=7), grade 3-4): 1
- Treatment-related hyperglycemia, number of patients ([1]; 48 mg BID (n=7), grade 3-4): 1
- Grade ≥3 gastrointestinal AEs ([1]; 48 mg BID cohort): No grade ≥3 gastrointestinal AEs
- Patients with DLTs ([1]; 56 mg BID): Two of five
- Treatment-related abdominal pain, number of patients ([1]; 56 mg BID (n=5), grade 1-2): 1
- Treatment-related anemia, number of patients ([1]; 56 mg BID (n=5), grade 1-2): 1
- Treatment-related decreased appetite, number of patients ([1]; 56 mg BID (n=5), grade 1-2): 2
- Treatment-related diarrhea, number of patients ([1]; 56 mg BID (n=5), grade 1-2): 2
- Treatment-related fatigue, number of patients ([1]; 56 mg BID (n=5), grade 1-2): 3
- Treatment-related nausea, number of patients ([1]; 56 mg BID (n=5), grade 1-2): 3
- Treatment-related rash, number of patients ([1]; 56 mg BID (n=5), grade 1-2): 3
- Treatment-related stomatitis, number of patients ([1]; 56 mg BID (n=5), grade 1-2): 4
- Treatment-related vomiting, number of patients ([1]; 56 mg BID (n=5), grade 1-2): 3
- Treatment-related diarrhea, number of patients ([1]; 56 mg BID (n=5), grade 3-4): 2
- Treatment-related hyperglycemia, number of patients ([1]; 56 mg BID (n=5), grade 3-4): 2
- Treatment-related stomatitis, number of patients ([1]; 56 mg BID (n=5), grade 3-4): 1
- Treatment-related abdominal pain, number of patients ([1]; 56 mg QD (n=3), grade 1-2): 1
- Treatment-related diarrhea, number of patients ([1]; 56 mg QD (n=3), grade 1-2): 2
- Treatment-related dry skin, number of patients ([1]; 56 mg QD (n=3), grade 1-2): 1
- Treatment-related nausea, number of patients ([1]; 56 mg QD (n=3), grade 1-2): 1
- Treatment-related rash, number of patients ([1]; 56 mg QD (n=3), grade 1-2): 1
- Patients with DLTs ([1]; 72 mg BID): two of three
- Treatment-related anemia, number of patients ([1]; 72 mg BID (n=3), grade 1-2): 1
- Treatment-related decreased appetite, number of patients ([1]; 72 mg BID (n=3), grade 1-2): 2
- Treatment-related diarrhea, number of patients ([1]; 72 mg BID (n=3), grade 1-2): 2
- Treatment-related fatigue, number of patients ([1]; 72 mg BID (n=3), grade 1-2): 1
- Treatment-related nausea, number of patients ([1]; 72 mg BID (n=3), grade 1-2): 1
- Treatment-related stomatitis, number of patients ([1]; 72 mg BID (n=3), grade 1-2): 1
- Treatment-related vomiting, number of patients ([1]; 72 mg BID (n=3), grade 1-2): 1
- Treatment-related abdominal pain, number of patients ([1]; 72 mg BID (n=3), grade 3-4): 1
- Treatment-related fatigue, number of patients ([1]; 72 mg BID (n=3), grade 3-4): 1
- Treatment-related hyperglycemia, number of patients ([1]; 72 mg BID (n=3), grade 3-4): 1
- Treatment-related anemia, number of patients ([1]; 96 mg QD (n=4), grade 1-2): 1
- Treatment-related decreased appetite, number of patients ([1]; 96 mg QD (n=4), grade 1-2): 1
- Treatment-related diarrhea, number of patients ([1]; 96 mg QD (n=4), grade 1-2): 3
- Treatment-related dry skin, number of patients ([1]; 96 mg QD (n=4), grade 1-2): 2
- Treatment-related fatigue, number of patients ([1]; 96 mg QD (n=4), grade 1-2): 1
- Treatment-related nausea, number of patients ([1]; 96 mg QD (n=4), grade 1-2): 2
- Treatment-related rash, number of patients ([1]; 96 mg QD (n=4), grade 1-2): 2
- Treatment-related stomatitis, number of patients ([1]; 96 mg QD (n=4), grade 1-2): 2
- Treatment-related vomiting, number of patients ([1]; 96 mg QD (n=4), grade 1-2): 2
- Treatment-related diarrhea, number of patients ([1]; 96 mg QD (n=4), grade 3-4): 2
- Patients with Grade ≥3 hyperglycemia ([1]; BID dosing schedule): Five
- Maximum tolerated dose (MTD) ([1]; BID schedule, oral, 28-day cycles, patients with solid tumors): 48 mg
- Recommended phase 2 dose (RP2D) ([1]; BID, oral): 48 mg
- DLT ([1]; Cohort 7b, 48 mg BID, N=7, Cycle 1 Day 8): grade 3 elevated LFT at Cycle 1 Day 8
- DLT ([1]; Cohort 8, 72 mg BID, N=3, Cycle 1): grade 3 cerebral encephalopathy; also recorded: grade 3 Fatigue
- DLT ([1]; Cohort 9, 56 mg BID, N=5): grade 3 Diarrhea and stomatitis
- DLTs ([1]; QD schedule): No DLTs
- Maximum tolerated dose (MTD) ([1]; QD schedule, 2-96 mg, oral): not reached at 96 mg
- Reversibility of DLTs ([1]; all DLTs): reversible
- Grade 4 diarrhea ([1]; all dose levels): no grade 4 diarrhea reported
- Patients with grade 3 diarrhea ([1]; all dose levels): Four
- Treatment-related abdominal pain, number (%) of patients ([1]; all dose levels, Total (n=38)): 4 (11%)
- Treatment-related anemia, number (%) of patients ([1]; all dose levels, Total (n=38)): 5 (13%)
- Treatment-related decreased appetite, number (%) of patients ([1]; all dose levels, Total (n=38)): 8 (21%)
- Treatment-related diarrhea, number (%) of patients ([1]; all dose levels, Total (n=38)): 13 (34%)
- Treatment-related dry skin, number (%) of patients ([1]; all dose levels, Total (n=38)): 6 (16%)
- Treatment-related fatigue, number (%) of patients ([1]; all dose levels, Total (n=38)): 11 (29%)
- Treatment-related hyperglycemia, number (%) of patients ([1]; all dose levels, Total (n=38)): 5 (13%)
- Treatment-related nausea, number (%) of patients ([1]; all dose levels, Total (n=38)): 12 (32%)
- Treatment-related rash, number (%) of patients ([1]; all dose levels, Total (n=38)): 9 (24%)
- Treatment-related stomatitis, number (%) of patients ([1]; all dose levels, Total (n=38)): 11 (29%)
- Treatment-related vomiting, number (%) of patients ([1]; all dose levels, Total (n=38)): 6 (16%)
- Patients with DLTs ([1]; all evaluable patients, run-in period and first cycle): five of 38
- Diabetic ketoacidosis ([1]; all patients): No episodes of diabetic ketoacidosis
- Drug-related deaths ([1]; all patients): No drug-related deaths
- Grade of most drug-related adverse events ([1]; all patients): grade 1/2
- Patients with drug-related diarrhea ([1]; all patients): 34%
- Patients with drug-related nausea ([1]; all patients): 32%
- Patients with fatigue (most common AEs) ([1]; all patients): 29%
- Patients with nausea (most common AEs) ([1]; all patients): 32%
- Patients with rash (most common AEs) ([1]; all patients): 24%
- Antiproliferative effect [2]: strong antiproliferative effect
